The data set deals with MS2 coat protein. Description: apparent Kd, MS2 coat protein; higher = weaker binding; RNA-MaP array. In outline: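 With or without input ligand, designed RNAs transcribed on an Illumina sequencing chip from sequenced DNA templates were incubated at room temperature with fluorescently labeled MS2 coat protein at 1.5 nM to 3 μM. The buffer was Tris-HCl pH 7.5 with KCl, MgCl2, BSA, DTT, tRNA and Tween20, and incubation ran 0.8–1.5 h at the lowest and 10–20 min at the highest concentrations. Apparent Kd is reported as the median of fits to binding curves from individual clusters. Designs measured on fewer than 10 clusters are not included.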

Setting [1] is: designed as: OFF switch for flavin mononucleotide, no ligand.
Where [2] appears, read: ligand present: flavin mononucleotide, designed as: OFF switch for flavin mononucleotide.
Setting [3] is: designed as: ON switch for flavin mononucleotide, no ligand.
Setting [4] is: ligand present: flavin mononucleotide, designed as: ON switch for flavin mononucleotide.

As for “CGUAUGGGUGUCAGGAUAUGCGGGACGCUGUUACUGCAGAAGGGACAUGAGGAUCACCCAUGUAGUUCCAGACC”, the “apparent Kd” value worked out at 18.4 nM under setting [1] and 33.3 nM under setting [2].

For the sequence “GAGUACAGGGAGAAGGUGUAUUAAUACGCACGGCUGGUCACAUGAGGAUCACCCAUGUCGCAUAACAAGGAUAUCCGACUAAUC”, the “apparent Kd” value by setting is: under setting [1], 139 nM; under setting [2], 213 nM.

Turning to “CCACCCGACAUGAGGAUCACCCAUGUAGAUGAUCCUGUACCAUAGGAUAUAGGCGUAAGAGAGAUCUAGAAGGAUGUACAACCC”, the “apparent Kd” value reads like this: under setting [1], 108 nM; under setting [2], 73.5 nM.

“GAUUUACAUGAGGAUCACCCAUGUGAGGAUAUGCCGUACAUCGCGCUCUGAGCUAGUUGCAGAAGGCACAUGAU”: the “apparent Kd” value is 18.9 nM under setting [1] and 18.3 nM under setting [2].

As to “UAAGACGCAGGAUAUACAUGAGGAUCACCCAUGUGCAUACAAGUCAAGAGGUACAUAAGUAGAAGGGCGUGGAU”, the “apparent Kd” value is, setting by setting: under setting [1], 9.42 nM; under setting [2], 14.7 nM.

In the case of “UGAGCAUCCCAGAAGGAUAUAUGGUCGUAAACAUGAGGAUCACCCAUGUUCCAUUUAGGACUCAAAUAGAAGGUCUCGGGCCAGAC”, the “apparent Kd” value under setting [3] is 13.6 nM and the “apparent Kd” value under setting [4] was determined as 11.7 nM.

“GUGACUAGCGUAAGGAUAUUCACGAGCGGCGGCUUGAAGAAGGUACAUGAGGAUCACCCAUGUAGGGUAAUCAA”: the “apparent Kd” value amounted to 41.6 nM under setting [1] and 44.3 nM under setting [2].

Turning to “AUGAAGCUAAGAGAUACCAGUGACCACAGAUACAUGAGGAUCACCCAUGUCUCAAAUUGUCACCCUUGGCAGCUCACUAUCGAAG”, the “apparent Kd” value worked out at 10.2 nM (designed as: ON switch for theophylline, no ligand) and 9.26 nM (ligand present: theophylline, designed as: ON switch for theophylline).

With “UGCUAAAGUGAGAAGGGUGGACCACUCAUCGAGUAUGACACAUGAGGAUCACCCAUGUACGCUCCACAGGAUAUCAAAUUGAGG”, the “apparent Kd” value was found to be 156 nM under setting [3] and 28.8 nM under setting [4].

Regarding “AACGGCUGCGCGUAGGAUAUGGCCCAUCCAACAUGAGGAUCACCCAUGUGCCACGAUGAGACUUCCCAGAAGGACGGUGCGAUGAG”, the “apparent Kd” value reads like this: under setting [3], 18.4 nM; under setting [4], 11.6 nM.

“GCGGGAGAUCAGAAGGCUAUAACGUUUCACAUGAGGAUCACCCAUGUGGGCUCCUAGGGAUGGAUAGAGGAUAUGACCGAAUAU”: the “apparent Kd” value amounted to 12.9 nM under setting [1] and 13.3 nM under setting [2].

As for “CUAAAACAUGAGGAUCACCCAUGUGUUUAGCGCAGAGGAUAUUGGGAUUGGUUGCUCGCUCAAGAAGGCUGAUUGG”, the “apparent Kd” value runs as follows: under setting [3], 8.55 nM; under setting [4], 7.02 nM.

Turning to “ACGGUAGGCUAGAAGGCCCGGACUCGCCCAGAGGGAGGAUAUAGCAUUGGCGUACUACAUGGCACAUGAGGAUCACCCAUGUAA”, the “apparent Kd” value under setting [1] was 35.4 nM and the “apparent Kd” value under setting [2] stood at 30.6 nM.

As for “CCACAGACAUGAGGAUCACCCAUGUAGUUGGGCGUGUCAUCUCAGGAUAUGGCAACGCUUAUGAGCCAGAAGGGAGAAGGUUAU”, the “apparent Kd” value runs as follows: under setting [1], 13.4 nM; under setting [2], 12.8 nM.

On to “GCUACCACCGCAGGAUAUAAUCGGACACUCGUAGCGUUGCGAACAUGAGGAUCACCCAUGUCUAUUUAGAAGGGCGCAUGGGAU”, for which the “apparent Kd” value is 78.8 nM under setting [3] and 42.6 nM under setting [4].

Turning to “AAUAUUAUGUCGGCCGCCACUUCCCACAAGAGGUGCCUGCACCCACAUGAGGAUCACCCAUGUCGAAGGACCGGGACGCUCAAUU”, the “apparent Kd” value was 16.8 nM (designed as: ON switch for tryptophan, no ligand) and 15.6 nM (ligand present: tryptophan, designed as: ON switch for tryptophan).

For “GACCUCCUGCGAGCACAUGAGGAUCACCCAUGUAAGGACCUGAGAAGGCACCGUUAAGAUUGGAGUGAGGAUAUCAGGAUAUAG”, the “apparent Kd” value under setting [1] came out at 23.5 nM and the “apparent Kd” value under setting [2] was determined as 19.7 nM.

For “AAUAAACAGUAGAAGGCUGAUACCUACAAAAGUCGAAGACAUGAGGAUCACCCAUGUCAGUCAUCAGAGGAUAUACGUGAAUCG”, the “apparent Kd” value is, setting by setting: under setting [3], 12.3 nM; under setting [4], 7.49 nM.

Regarding “AAACAUGAGGAUCACCCAUGUAGAAUAAUCAGACGUUUGAACAGAAGGUGAAAACAAAUAAAACUCAAGGAUAUGUAACUAAAA”, the “apparent Kd” value is, setting by setting: under setting [3], 65.6 nM; under setting [4], 52.5 nM.

The term apparent Kd denotes a dissociation constant that holds for the conditions of the assay.
